According to ChEMBL document CHEMBL1127433, “N6-substituted adenosine receptor agonists. Synthesis and pharmacological activity as potent antinociceptive agents” (J Med Chem, 1994):

What follows are compounds tested against T1, Adenosine receptor A1 (Rattus norvegicus, UniProt P25099) (assay: Binding affinity for adenosine A1 receptor in vitro using rat brain membranes.). Conditions: not given.
T1 sequence (P25099 whole entry): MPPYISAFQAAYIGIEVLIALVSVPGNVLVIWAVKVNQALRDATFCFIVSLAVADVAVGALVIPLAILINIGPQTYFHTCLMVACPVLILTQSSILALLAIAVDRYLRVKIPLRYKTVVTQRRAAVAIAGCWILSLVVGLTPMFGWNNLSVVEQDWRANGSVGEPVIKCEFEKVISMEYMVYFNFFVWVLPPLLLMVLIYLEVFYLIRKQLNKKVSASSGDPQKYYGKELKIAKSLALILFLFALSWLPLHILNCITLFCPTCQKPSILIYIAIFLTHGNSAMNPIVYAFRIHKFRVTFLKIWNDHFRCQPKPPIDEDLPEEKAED
Assay type: cell membranes
Summary of the method: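 Whole rat brain membranes, homogenized in 50 mM Tris-HCl pH 7.4 and spun at 1090g then 48000g, pretreated with adenosine deaminase 1 U/mL for 30 min. Nonspecific binding defined with 10 μM PIA. Separated by GF/B filtration and scintillation counted, in triplicate. IC50 from log-logit regression, Ki via Cheng-Prusoff, one experiment.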

Structure (SMILES)	Ki
O=C(NC1CC1)[C@H]1OC(n2cnc3c(NCCc4cn(Cc5ccc(Cl)cc5)c5ccccc45)ncnc32)[C@H](O)[C@@H]1O (some centres not stated)	50 nM
O=C(NC1CC1)[C@H]1OC(n2cnc3c(NCCc4cn(Cc5ccccc5)c5ccccc45)ncnc32)[C@H](O)[C@@H]1O (some centres not stated)	40 nM
Cc1ccc(C)c(Cn2cc(CCNc3ncnc4c3ncn4C3O[C@H](C(=O)NC4CC4)[C@@H](O)[C@H]3O)c3ccccc32)c1 (some centres not stated)	140 nM
O=C(NC1CC1)[C@H]1O[C@@H](n2cnc3c(NCCc4cn(C5CCCC5)c5ccccc45)ncnc32)[C@H](O)[C@@H]1O	110 nM
C=CCn1cc(CCNc2ncnc3c2ncn3C2O[C@H](C(=O)NC3CC3)[C@@H](O)[C@H]2O)c2ccccc21 (some centres not stated)	39 nM
COCCn1cc(CCNc2ncnc3c2ncn3[C@@H]2O[C@H](C(=O)NC3CC3)[C@@H](O)[C@H]2O)c2ccccc21	23 nM

Each compound was assayed against T2, Adenosine receptor A1 (Rattus norvegicus) (UniProt P25099) (assay: Percent displacement from adenosine A1 receptor at 10e-5 M in rat brain membrane in vitro.). Conditions: not given.
T2 sequence (whole entry): T1 sequence (P25099 whole entry)
Assay type: cell membranes

Structure (SMILES)	Displacement
CSc1ccc2c(c1)c(CCNc1ncnc3c1ncn3C1O[C@H](C(=O)NC3CC3)[C@@H](O)[C@H]1O)cn2Cc1cc(C)ccc1C (some centres not stated)	82%
C#CCn1cc(CCNc2ncnc3c2ncn3C2O[C@H](C(=O)NC3CC3)[C@@H](O)[C@H]2O)c2ccccc21 (some centres not stated)	95%
Cc1ccc(C)c(Cn2c(-c3ccccc3)c(CCNc3ncnc4c3ncn4C3O[C@H](C(=O)NC4CC4)[C@@H](O)[C@H]3O)c3ccccc32)c1 (some centres not stated)	31%
CN(C)CCn1cc(CCNc2ncnc3c2ncn3C2O[C@H](C(=O)NC3CC3)[C@@H](O)[C@H]2O)c2ccccc21 (some centres not stated)	100%
O=C(NC1CC1)[C@H]1OC(n2cnc3c(NCCc4cn(Cc5ccc(Cl)cc5)c5ccccc45)ncnc32)[C@H](O)[C@@H]1O (some centres not stated)	98%
O=C(NC1CC1)[C@H]1OC(n2cnc3c(NCCc4cn(Cc5ccccc5)c5ccccc45)ncnc32)[C@H](O)[C@@H]1O (some centres not stated)	99%
Cc1ccc(C)c(Cn2cc(CCNc3ncnc4c3ncn4C3O[C@H](C(=O)NC4CC4)[C@@H](O)[C@H]3O)c3ccccc32)c1 (some centres not stated)	93%
O=C(NC1CC1)[C@H]1O[C@@H](n2cnc3c(NCCc4cn(C5CCCC5)c5ccccc45)ncnc32)[C@H](O)[C@@H]1O	96%
C=CCn1cc(CCNc2ncnc3c2ncn3C2O[C@H](C(=O)NC3CC3)[C@@H](O)[C@H]2O)c2ccccc21 (some centres not stated)	100%
COCCn1cc(CCNc2ncnc3c2ncn3[C@@H]2O[C@H](C(=O)NC3CC3)[C@@H](O)[C@H]2O)c2ccccc21	98%

Each compound was assayed against T2, Adenosine receptor A1 (Rattus norvegicus) (assay: Percent displacement from adenosine A1 receptor at 10e-7 M in rat brain membrane in vitro.). Conditions: not given.
Assay type: cell membranes

Structure (SMILES)	Displacement
CSc1ccc2c(c1)c(CCNc1ncnc3c1ncn3C1O[C@H](C(=O)NC3CC3)[C@@H](O)[C@H]1O)cn2Cc1cc(C)ccc1C (some centres not stated)	13%
C#CCn1cc(CCNc2ncnc3c2ncn3C2O[C@H](C(=O)NC3CC3)[C@@H](O)[C@H]2O)c2ccccc21 (some centres not stated)	64%
Cc1ccc(C)c(Cn2c(-c3ccccc3)c(CCNc3ncnc4c3ncn4C3O[C@H](C(=O)NC4CC4)[C@@H](O)[C@H]3O)c3ccccc32)c1 (some centres not stated)	6%
CN(C)CCn1cc(CCNc2ncnc3c2ncn3C2O[C@H](C(=O)NC3CC3)[C@@H](O)[C@H]2O)c2ccccc21 (some centres not stated)	83%
O=C(NC1CC1)[C@H]1OC(n2cnc3c(NCCc4cn(Cc5ccc(Cl)cc5)c5ccccc45)ncnc32)[C@H](O)[C@@H]1O (some centres not stated)	46%
O=C(NC1CC1)[C@H]1OC(n2cnc3c(NCCc4cn(Cc5ccccc5)c5ccccc45)ncnc32)[C@H](O)[C@@H]1O (some centres not stated)	35%
Cc1ccc(C)c(Cn2cc(CCNc3ncnc4c3ncn4C3O[C@H](C(=O)NC4CC4)[C@@H](O)[C@H]3O)c3ccccc32)c1 (some centres not stated)	26%
O=C(NC1CC1)[C@H]1O[C@@H](n2cnc3c(NCCc4cn(C5CCCC5)c5ccccc45)ncnc32)[C@H](O)[C@@H]1O	21%
C=CCn1cc(CCNc2ncnc3c2ncn3C2O[C@H](C(=O)NC3CC3)[C@@H](O)[C@H]2O)c2ccccc21 (some centres not stated)	56%
COCCn1cc(CCNc2ncnc3c2ncn3[C@@H]2O[C@H](C(=O)NC3CC3)[C@@H](O)[C@H]2O)c2ccccc21	61%

Each compound was assayed against Adenosine A2 receptor (Rattus norvegicus, UniProt P29276+P30543) (assay: Binding affinity for adenosine A2 receptor in vitro using rat striatal membrane.). Conditions: not given.
Assay type: cell membranes
Summary of the method: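 Rat striatal membranes in 50 mM Tris-HCl, 10 mM MgCl2, pH 7.7, adenosine deaminase treated (1 U/mL, 30 min). Incubated with [3H]NECA (4 nM, 50 μL) plus 0.11 μM cyclopentyladenosine and competitor for 60 min at 25 °C. Nonspecific binding defined with 5 μM NECA. GF/B filtration, scintillation counting, triplicate. IC50 from log-logit regression, Ki via Cheng-Prusoff, one experiment.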

Structure (SMILES)	Ki
O=C(NC1CC1)[C@H]1OC(n2cnc3c(NCCc4cn(Cc5ccc(Cl)cc5)c5ccccc45)ncnc32)[C@H](O)[C@@H]1O (some centres not stated)	320 nM
O=C(NC1CC1)[C@H]1OC(n2cnc3c(NCCc4cn(Cc5ccccc5)c5ccccc45)ncnc32)[C@H](O)[C@@H]1O (some centres not stated)	270 nM
Cc1ccc(C)c(Cn2cc(CCNc3ncnc4c3ncn4C3O[C@H](C(=O)NC4CC4)[C@@H](O)[C@H]3O)c3ccccc32)c1 (some centres not stated)	670 nM
O=C(NC1CC1)[C@H]1O[C@@H](n2cnc3c(NCCc4cn(C5CCCC5)c5ccccc45)ncnc32)[C@H](O)[C@@H]1O	350 nM
C=CCn1cc(CCNc2ncnc3c2ncn3C2O[C@H](C(=O)NC3CC3)[C@@H](O)[C@H]2O)c2ccccc21 (some centres not stated)	280 nM
COCCn1cc(CCNc2ncnc3c2ncn3[C@@H]2O[C@H](C(=O)NC3CC3)[C@@H](O)[C@H]2O)c2ccccc21	370 nM

These compounds were tested against T3, Adenosine A2 receptor (Rattus norvegicus) (UniProt P29276+P30543) (assay: Percent displacement from adenosine A2 receptor at 10e-5 M in rat striatal membrane in vitro.). Conditions: not given.
Assay type: cell membranes

Structure (SMILES)	Displacement
CSc1ccc2c(c1)c(CCNc1ncnc3c1ncn3C1O[C@H](C(=O)NC3CC3)[C@@H](O)[C@H]1O)cn2Cc1cc(C)ccc1C (some centres not stated)	76%
C#CCn1cc(CCNc2ncnc3c2ncn3C2O[C@H](C(=O)NC3CC3)[C@@H](O)[C@H]2O)c2ccccc21 (some centres not stated)	83%
Cc1ccc(C)c(Cn2c(-c3ccccc3)c(CCNc3ncnc4c3ncn4C3O[C@H](C(=O)NC4CC4)[C@@H](O)[C@H]3O)c3ccccc32)c1 (some centres not stated)	23%
CN(C)CCn1cc(CCNc2ncnc3c2ncn3C2O[C@H](C(=O)NC3CC3)[C@@H](O)[C@H]2O)c2ccccc21 (some centres not stated)	95%
O=C(NC1CC1)[C@H]1OC(n2cnc3c(NCCc4cn(Cc5ccc(Cl)cc5)c5ccccc45)ncnc32)[C@H](O)[C@@H]1O (some centres not stated)	91%
O=C(NC1CC1)[C@H]1OC(n2cnc3c(NCCc4cn(Cc5ccccc5)c5ccccc45)ncnc32)[C@H](O)[C@@H]1O (some centres not stated)	94%
Cc1ccc(C)c(Cn2cc(CCNc3ncnc4c3ncn4C3O[C@H](C(=O)NC4CC4)[C@@H](O)[C@H]3O)c3ccccc32)c1 (some centres not stated)	85%
O=C(NC1CC1)[C@H]1O[C@@H](n2cnc3c(NCCc4cn(C5CCCC5)c5ccccc45)ncnc32)[C@H](O)[C@@H]1O	90%
C=CCn1cc(CCNc2ncnc3c2ncn3C2O[C@H](C(=O)NC3CC3)[C@@H](O)[C@H]2O)c2ccccc21 (some centres not stated)	80%
COCCn1cc(CCNc2ncnc3c2ncn3[C@@H]2O[C@H](C(=O)NC3CC3)[C@@H](O)[C@H]2O)c2ccccc21	90%

Each compound was assayed against T3, Adenosine A2 receptor (Rattus norvegicus) (assay: Percent displacement from adenosine A2 receptor at 10e-7 M in rat striatal membrane in vitro.). Conditions: Striatum.
Assay type: cell membranes

Structure (SMILES)	Displacement
CSc1ccc2c(c1)c(CCNc1ncnc3c1ncn3C1O[C@H](C(=O)NC3CC3)[C@@H](O)[C@H]1O)cn2Cc1cc(C)ccc1C (some centres not stated)	8%
C#CCn1cc(CCNc2ncnc3c2ncn3C2O[C@H](C(=O)NC3CC3)[C@@H](O)[C@H]2O)c2ccccc21 (some centres not stated)	25%
Cc1ccc(C)c(Cn2c(-c3ccccc3)c(CCNc3ncnc4c3ncn4C3O[C@H](C(=O)NC4CC4)[C@@H](O)[C@H]3O)c3ccccc32)c1 (some centres not stated)	0%
CN(C)CCn1cc(CCNc2ncnc3c2ncn3C2O[C@H](C(=O)NC3CC3)[C@@H](O)[C@H]2O)c2ccccc21 (some centres not stated)	51%
O=C(NC1CC1)[C@H]1OC(n2cnc3c(NCCc4cn(Cc5ccc(Cl)cc5)c5ccccc45)ncnc32)[C@H](O)[C@@H]1O (some centres not stated)	30%
O=C(NC1CC1)[C@H]1OC(n2cnc3c(NCCc4cn(Cc5ccccc5)c5ccccc45)ncnc32)[C@H](O)[C@@H]1O (some centres not stated)	41%
Cc1ccc(C)c(Cn2cc(CCNc3ncnc4c3ncn4C3O[C@H](C(=O)NC4CC4)[C@@H](O)[C@H]3O)c3ccccc32)c1 (some centres not stated)	9%
O=C(NC1CC1)[C@H]1O[C@@H](n2cnc3c(NCCc4cn(C5CCCC5)c5ccccc45)ncnc32)[C@H](O)[C@@H]1O	28%
C=CCn1cc(CCNc2ncnc3c2ncn3C2O[C@H](C(=O)NC3CC3)[C@@H](O)[C@H]2O)c2ccccc21 (some centres not stated)	17%
COCCn1cc(CCNc2ncnc3c2ncn3[C@@H]2O[C@H](C(=O)NC3CC3)[C@@H](O)[C@H]2O)c2ccccc21	19%

These compounds were tested on Mus musculus (assay: Effective dose for phenylbenzoquinone-induced writhing in mice after peroral administration expressed as analgesic activity.). Conditions: po.
Assay type: functional
Summary of the method: (§1)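 Mice dosed orally (0.5 mL/20 g); 1 h later given 0.02% phenylbenzoquinone in hydroalcoholic solution ip (0.20-0.24 mL). Writhings and stretches counted from minute 5 to minute 10. Six animals per group. Inhibition taken against the control mean; ED50 (50% decrease) by linear regression.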

Structure (SMILES)	ED50
O=C(NC1CC1)[C@H]1OC(n2cnc3c(NCCc4cn(Cc5ccc(Cl)cc5)c5ccccc45)ncnc32)[C@H](O)[C@@H]1O (some centres not stated)	0.9 mg/kg
O=C(NC1CC1)[C@H]1OC(n2cnc3c(NCCc4cn(Cc5ccccc5)c5ccccc45)ncnc32)[C@H](O)[C@@H]1O (some centres not stated)	18.1 mg/kg
Cc1ccc(C)c(Cn2cc(CCNc3ncnc4c3ncn4C3O[C@H](C(=O)NC4CC4)[C@@H](O)[C@H]3O)c3ccccc32)c1 (some centres not stated)	2.4 mg/kg
O=C(NC1CC1)[C@H]1O[C@@H](n2cnc3c(NCCc4cn(C5CCCC5)c5ccccc45)ncnc32)[C@H](O)[C@@H]1O	1.5 mg/kg
C=CCn1cc(CCNc2ncnc3c2ncn3C2O[C@H](C(=O)NC3CC3)[C@@H](O)[C@H]2O)c2ccccc21 (some centres not stated)	5.3 mg/kg
COCCn1cc(CCNc2ncnc3c2ncn3[C@@H]2O[C@H](C(=O)NC3CC3)[C@@H](O)[C@H]2O)c2ccccc21	1.2 mg/kg

Each compound was assayed on Mus musculus (assay: Effective dose of compound for phenylbenzoquinone-Induced writhing in mice after peroral administration expressed as analgesic activity; Not dose dependent). Conditions: po.
Assay type: functional
Summary of the method: as §1

Structure (SMILES)	ED50
CSc1ccc2c(c1)c(CCNc1ncnc3c1ncn3C1O[C@H](C(=O)NC3CC3)[C@@H](O)[C@H]1O)cn2Cc1cc(C)ccc1C (some centres not stated)	> 10 mg/kg
C#CCn1cc(CCNc2ncnc3c2ncn3C2O[C@H](C(=O)NC3CC3)[C@@H](O)[C@H]2O)c2ccccc21 (some centres not stated)	< 10 mg/kg
Cc1ccc(C)c(Cn2c(-c3ccccc3)c(CCNc3ncnc4c3ncn4C3O[C@H](C(=O)NC4CC4)[C@@H](O)[C@H]3O)c3ccccc32)c1 (some centres not stated)	> 30 mg/kg
CN(C)CCn1cc(CCNc2ncnc3c2ncn3C2O[C@H](C(=O)NC3CC3)[C@@H](O)[C@H]2O)c2ccccc21 (some centres not stated)	> 60 mg/kg
